Measured values from different studies.
Target: Serine/threonine-protein kinase PLK1 (PLK1, Homo sapiens, UniProt P53350)

| SMILES | assay | conditions | quantity | value |
| --- | --- | --- | --- | --- |
| Cn1cc(-c2cccc(N3CCc4c(sc5c4CC(C)(C)C5)C3=O)c2CO)cc(Nc2ccncn2)c1=O | enzyme activity, inhibitor | 1 µM | inhibition | 4% |
| C#Cc1n[nH]c2c(-c3cn([C@@H](C)c4ccccn4)c(=O)[nH]c3=O)cc(F)cc12 | enzyme activity, inhibitor | 0.1 µM | inhibition | 2.9% |
| N#CC1(c2ccccn2)CCN(Cc2cc(C(=O)O)c(=O)n3ccccc23)CC1 | cell-free assay, competition with immobilised ligand | 1 µM | remaining binding | 70% |
| Cn1cc(-c2cc(F)cc(N3CCn4c(cc5c4CCCC5)C3=O)c2CO)cc(Nc2ccc(N3CCN(C4COC4)CC3)cn2)c1=O | enzyme activity, inhibitor | 0.1 µM | inhibition | 11% |
| O=c1[nH]c2ccccc2n1C1CCN(Cc2ccc(-c3[nH]c4cc5ncnc5cc4nc3-c3ccccc3)cc2)CC1 | cell-free assay | 0.5 µM | remaining signal | 109% |
| Nc1ncc(-c2nc(N3CCOCC3)nc(N3CCOCC3)n2)c(C(F)F)n1 | binding, competition with immobilised ligand | 10 µM | remaining binding | 66% |
| C#Cc1n[nH]c2c(-c3cn([C@@H](C)c4ccccc4)c(=O)[nH]c3=O)cc(F)cc12 | enzyme activity, inhibitor | 0.1 µM | inhibition | 2.9% |
| Cn1cncc1[C@@](O)(COc1ccc(C#N)cc1-c1ccc(OC(F)(F)F)cc1)c1ccc(C#N)cc1 | cell-free assay, competition with immobilised ligand | 1 µM | remaining binding | 83% |
| Cc1nn(C)cc1-c1nc2c(N3CCN(Cc4ccc(Cl)cc4)CC3)c(Cl)cnc2[nH]1 | binding, competition with immobilised ligand | 1 µM | remaining binding | 100% |
| CC(C)(C)c1cc(C=C(C#N)C#N)cc(Br)c1O | enzyme activity, inhibitor | 0.5 µM | remaining activity | 92.3% |
| COc1ncccc1-c1cnn2ccc(N3CCN(C(=O)OC(C)C)CC3)nc12 | binding, competition with immobilised ligand | 1 µM | remaining binding | 100% |
